Experimental data published in ChEMBL document CHEMBL3352602, “One-pot synthesis and antiproliferative activity of novel 2,4-diaminopyrimidine derivatives bearing piperidine and piperazine moieties” (Eur J Med Chem, 2014).

What was measured:
[1] = tested on: MCF7; assay: Cytotoxicity against human MCF7 cells after 48 hrs by MTT assay; type: functional, cell-based; conditions: MCF7, 48 h
In short: (§1)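 MTT assay on cells grown in DMEM with 10% FBS and split at 70-80% confluence by trypsinization. Seeded 1×10^4 cells/well, attached 24 h at 37 °C. Compounds came from 10 mM DMSO stocks diluted in medium to a concentration series, with 0.1% DMSO as negative control. Cells were exposed for 48 h at 37 °C, then given MTT for 4 h. Formazan was dissolved in DMSO and read at 570 nm. IC50 was fitted from % inhibition versus control, mean of three independent experiments.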

[2] = tested on: A549; assay: Cytotoxicity against human A549 cells after 48 hrs by MTT assay; type: functional, cell-based; conditions: A549, 48 h; in short: as §1
[3] = tested on: MDA-MB-231; assay: Cytotoxicity against human MDA-MB-231 cells after 48 hrs by MTT assay; type: functional, cell-based; conditions: MDA-MB-231, 48 h; in short: as §1
[4] = tested on: HepG2; assay: Cytotoxicity against human HepG2 cells after 48 hrs by MTT assay; type: functional, cell-based; conditions: HepG2, 48 h; in short: as §1
[5] = tested on: MDA-MB-231; assay: Induction of cell cycle arrest in human MDA-MB-231 cells assessed as accumulation at G0/G1 phase at 20 uM after 48 hrs by propidium iodide staining based FACS analysis (reference value: 37.97%); type: functional
[6] = tested on: MDA-MB-231; assay: Induction of cell cycle arrest in human MDA-MB-231 cells assessed as accumulation at G2/M phase at 80 uM after 48 hrs by propidium iodide staining based FACS analysis (reference value: 18.12%); type: functional
[7] = tested on: MDA-MB-231; assay: Induction of cell cycle arrest in human MDA-MB-231 cells assessed as accumulation at S phase at 20 uM after 48 hrs by propidium iodide staining based FACS analysis (reference value: 42.22%); type: functional
[8] = tested on: MDA-MB-231; assay: Induction of cell cycle arrest in human MDA-MB-231 cells assessed as accumulation at subG1 phase at 40 uM after 48 hrs by propidium iodide staining based FACS analysis (reference value: 1.69%); type: functional
[9] = tested on: MDA-MB-231; assay: Induction of cell cycle arrest in human MDA-MB-231 cells assessed as accumulation at G0/G1 phase at 80 uM after 48 hrs by propidium iodide staining based FACS analysis (reference value: 37.97%); type: functional
[10] = tested on: MDA-MB-231; assay: Induction of cell cycle arrest in human MDA-MB-231 cells assessed as accumulation at S phase at 40 uM after 48 hrs by propidium iodide staining based FACS analysis (reference value: 42.22%); type: functional
[11] = tested on: MDA-MB-231; assay: Induction of cell cycle arrest in human MDA-MB-231 cells assessed as accumulation at G2/M phase after 48 hrs by propidium iodide staining based FACS analysis (reference value: 18.12%); type: functional
[12] = tested on: A549; assay: Cytotoxicity against human A549 cells after 48 hrs by MTT assay relative to fluorouracil; type: functional
[13] = tested on: MDA-MB-231; assay: Induction of cell cycle arrest in human MDA-MB-231 cells assessed as accumulation at G0/G1 phase at 40 uM after 48 hrs by propidium iodide staining based FACS analysis (reference value: 37.97%); type: functional
[14] = tested on: MDA-MB-231; assay: Induction of cell cycle arrest in human MDA-MB-231 cells assessed as accumulation at subG1 phase at 80 uM after 48 hrs by propidium iodide staining based FACS analysis (reference value: 1.69%); type: functional
[15] = tested on: MDA-MB-231; assay: Induction of cell cycle arrest in human MDA-MB-231 cells assessed as accumulation at G2/M phase at 20 uM after 48 hrs by propidium iodide staining based FACS analysis (reference value: 18.12%); type: functional
[16] = tested on: MDA-MB-231; assay: Induction of cell cycle arrest in human MDA-MB-231 cells assessed as accumulation at S phase at 80 uM after 48 hrs by propidium iodide staining based FACS analysis (reference value: 42.22%); type: functional
[17] = tested on: MDA-MB-231; assay: Induction of cell cycle arrest in human MDA-MB-231 cells assessed as accumulation at G2/M phase at 40 uM after 48 hrs by propidium iodide staining based FACS analysis (reference value: 18.12%); type: functional
[18] = tested on: MDA-MB-231; assay: Induction of cell cycle arrest in human MDA-MB-231 cells assessed as accumulation at subG1 phase at 20 uM after 48 hrs by propidium iodide staining based FACS analysis (reference value: 1.69%); type: functional
[19] = tested on: MDA-MB-231; assay: Cytotoxicity against human MDA-MB-231 cells after 48 hrs by MTT assay relative to fluorouracil; type: functional

Row | SMILES | IC50 [1] [µM] | IC50 [2] [µM] | IC50 [3] [µM] | IC50 [4] [µM] | other results
1 | CS(=O)(=O)N1CCC(Nc2ncc(Cl)c(NCCc3ccc(Cl)cc3)n2)CC1 | > 200 | > 200 | > 200 | > 200 | 
2 | CS(=O)(=O)N1CCC(Nc2nccc(Nc3ccc(Cl)cc3)n2)CC1 | > 200 | > 200 | > 200 | 78.6 | 
3 | COc1cccc(Nc2nccc(NC3CCN(S(C)(=O)=O)CC3)n2)c1 | 72.1 | > 200 | 109 | 67.9 | 
4 | CS(=O)(=O)N1CCC(Nc2ncc(Cl)c(NCc3ccccc3)n2)CC1 | 32.4 | 46.8 | 11.7 | > 200 | 
5 | COc1ccc(CNc2ccnc(N3CCN(C)CC3)n2)cc1 | > 200 | > 200 | > 200 | > 200 | 
6 | CS(=O)(=O)N1CCC(Nc2ncc(Cl)c(Nc3ccc(Cl)cc3)n2)CC1 | > 200 | > 200 | > 200 | > 200 | 
7 | COc1ccccc1CCNc1nccc(N2CCN(C)CC2)n1 | > 200 | > 200 | > 200 | > 200 | 
8 | CN1CCN(c2nccc(NCc3ccccc3)n2)CC1 | > 200 | > 200 | > 200 | > 200 | 
9 | CS(=O)(=O)N1CCC(Nc2ccnc(Nc3ccc(Cl)cc3)n2)CC1 | > 200 | > 200 | 102 | 92.6 | 
10 | COc1ccc(CCNc2nc(NC3CCN(S(C)(=O)=O)CC3)ncc2Cl)cc1 | > 200 | > 200 | > 200 | > 200 | 
11 | COc1ccc(Nc2nc(NC3CCN(S(C)(=O)=O)CC3)ncc2Cl)cc1 | > 200 | > 200 | > 200 | > 200 | 
12 | CS(=O)(=O)N1CCC(Nc2nccc(NCc3ccccc3)n2)CC1 | 98.5 | 42.5 | 60.8 | 149 | 
13 | CS(=O)(=O)N1CCC(Nc2ncc(Cl)c(Nc3ccccc3)n2)CC1 | > 200 | > 200 | > 200 | > 200 | 
14 | COc1cccc(Nc2nc(NC3CCN(S(C)(=O)=O)CC3)ncc2Cl)c1 | > 200 | > 200 | > 200 | > 200 | 
15 | CN1CCN(c2ccnc(Nc3ccc(Cl)cc3)n2)CC1 | > 200 | > 200 | > 200 | > 200 | 
16 | COc1cccc(Nc2ccnc(N3CCN(C)CC3)n2)c1 | > 200 | > 200 | > 200 | > 200 | 
17 | CS(=O)(=O)N1CCC(Nc2ncc(Cl)c(NCCc3ccccc3)n2)CC1 | > 200 | > 200 | > 200 | 123 | 
18 | COc1ccc(CNc2nccc(NC3CCN(S(C)(=O)=O)CC3)n2)cc1 | 16.2 | 12.8 | 7.46 | 20.2 | Activity [5]: 33.09%; Activity [6]: 40.95%; Activity [7]: 32.03%; Activity [8]: 1.03%; Activity [9]: 31.01%; Activity [10]: 29.91%; Activity [11]: Dose-dependent effect; Ratio IC50 [12]: 2; Activity [13]: 32.55%; Activity [14]: 1.26%; Activity [15]: 33.79%; Activity [16]: 26.78%; Activity [17]: 36.51%; Activity [18]: 1.09%; Ratio IC50 [19]: 2
19 | COc1ccc(CNc2nc(NC3CCN(S(C)(=O)=O)CC3)ncc2Cl)cc1 | 64.8 | 60.9 | 34.1 | > 200 | 
20 | COc1cccc(Nc2ccnc(NC3CCN(S(C)(=O)=O)CC3)n2)c1 | 77.8 | > 200 | 29.4 | 86.6 | 
21 | COc1ccc(Nc2nccc(N3CCN(C)CC3)n2)cc1 | > 200 | > 200 | > 200 | > 200 | 
22 | COc1ccc(CCNc2nccc(NC3CCN(S(C)(=O)=O)CC3)n2)cc1 | 32.8 | 21.4 | 15.8 | 20 | 
23 | O=c1[nH]cc(F)c(=O)[nH]1 [FLUOROURACIL] | 39.9 |  | 24.6 |  | 
24 | COc1ccc(CNc2ccnc(NC3CCN(S(C)(=O)=O)CC3)n2)cc1 | 57.2 | 51.6 | 33.7 | 51.7 | 
25 | COc1ccc(Nc2nccc(NC3CCN(S(C)(=O)=O)CC3)n2)cc1 | > 200 | 91.7 | 57.7 | 86.2 | 
